Measured values taken from paper PMC9401513 (Clinical Cancer Research, 2021).

Tests used:
[1] = Clinical pharmacokinetics; type: in vivo, human; details: for systemic exposure (AUCtau, Cmax) versus dose: 0.2 to 3.7 mg/kg every 3 weeks dose levels of PF-06647020; for Cmax: ADC, Cycle 1 single dose, geometric mean (geometric % CV)
[2] = system: patients with advanced solid tumors; assay: Adverse events graded by NCI-CTCAE v4.03 in phase I patients; type: in vivo, human
In short: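 Test compound was given by IV infusion over about 60 min every 3 weeks in sequential dose-escalation cohorts to adults with advanced solid tumors (ECOG 0–1). Adverse events were graded by NCI-CTCAE v4.03 over all cycles and tabulated as treatment-related by dose level. G-CSF was permitted after cycle 1. Antiemetics and corticosteroids were given at the physician's discretion.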

[3] = 0.2 mg/kg every 3 weeks, all cycles, 2 evaluable pts
[4] = 0.5 mg/kg every 3 weeks, all cycles, 2 evaluable pts
[5] = 1.25 mg/kg every 3 weeks, all cycles, 2 evaluable pts
[6] = 2.1 mg/kg every 3 weeks, all cycles, 4 evaluable pts
[7] = 2.8 mg/kg every 3 weeks, all cycles, 96 evaluable pts
[8] = 3.7 mg/kg every 3 weeks, all cycles, 6 evaluable pts
[9] = every 3 weeks, all cycles, N = 112

B1: cofetuzumab pelidotin (conjugate, chains of the INN, looked up)
VH: QVQLVQSGPEVKKPGASVKVSCKASGYTFTDYAVHWVRQAPGKRLEWIGVISTYNDYTYNNQDFKGRVTMTRDTSASTAYMELSRLRSEDTAVYYCARGNSYFYALDYWGQGTSVTVSS
VL: EIVLTQSPATLSLSPGERATLSCRASESVDSYGKSFMHWYQQKPGQAPRLLIYRASNLESGIPARFSGSGSGTDFTLTISSLEPEDFAVYYCQQSNEDPWTFGGGTKLEIK
modifications: auristatin-0101 payload, vc linker
AUC ratio between ADC and total antibody ([1]; 2.8 mg/kg every 3 weeks): approximately 0.9
systemic exposure (AUCtau, Cmax) versus dose [1]: generally increased in a dose-related manner
systemic exposure (AUCtau, Cmax) versus dose ([1]; listed as ADC): generally increased in a dose-proportional manner
Cmax ([1]; 2.8 mg/kg Q2W IV): 99.7 µg/mL
Cmax ([1]; 2.8 mg/kg Q3W IV): 79.8 µg/mL
Number of AEs (TRAEs) [2, 3]: 1 n (%)
Pts discontinued due to AEs (TRAEs) [2, 3]: 0 n (%)
Pts with AEs (TRAEs) [2, 3]: 1 (50.0) n (%)
Pts with G3/G4 AEs (TRAEs) [2, 3]: 1 (50.0) n (%)
Pts with SAEs (TRAEs) [2, 3]: 0 n (%)
Pts with dose reduction and temporary discontinuation due to AEs (TRAEs) [2, 3]: 0 n (%)
Pts with dose reduction due to AEs (TRAEs) [2, 3]: 0 n (%)
Pts with temporary discontinuation due to AEs (TRAEs) [2, 3]: 0 n (%)
Number of AEs (TRAEs) [2, 4]: 1 n (%)
Pts discontinued due to AEs (TRAEs) [2, 4]: 0 n (%)
Pts with AEs (TRAEs) [2, 4]: 1 (50.0) n (%)
Pts with G3/G4 AEs (TRAEs) [2, 4]: 0 n (%)
Pts with SAEs (TRAEs) [2, 4]: 0 n (%)
Pts with dose reduction and temporary discontinuation due to AEs (TRAEs) [2, 4]: 0 n (%)
Pts with dose reduction due to AEs (TRAEs) [2, 4]: 0 n (%)
Pts with temporary discontinuation due to AEs (TRAEs) [2, 4]: 0 n (%)
Number of AEs (TRAEs) [2, 5]: 6 n (%)
Pts discontinued due to AEs (TRAEs) [2, 5]: 0 n (%)
Pts with AEs (TRAEs) [2, 5]: 1 (50.0) n (%)
Pts with G3/G4 AEs (TRAEs) [2, 5]: 0 n (%)
Pts with SAEs (TRAEs) [2, 5]: 0 n (%)
Pts with dose reduction and temporary discontinuation due to AEs (TRAEs) [2, 5]: 0 n (%)
Pts with dose reduction due to AEs (TRAEs) [2, 5]: 0 n (%)
Pts with temporary discontinuation due to AEs (TRAEs) [2, 5]: 0 n (%)
Number of AEs (TRAEs) [2, 6]: 28 n (%)
Pts discontinued due to AEs (TRAEs) [2, 6]: 1 (25.0) n (%)
Pts with AEs (TRAEs) [2, 6]: 4 (100.0) n (%)
Pts with G3/G4 AEs (TRAEs) [2, 6]: 0 n (%)
Pts with SAEs (TRAEs) [2, 6]: 1 (25.0) n (%)
Pts with dose reduction and temporary discontinuation due to AEs (TRAEs) [2, 6]: 0 n (%)
Pts with dose reduction due to AEs (TRAEs) [2, 6]: 0 n (%)
Pts with temporary discontinuation due to AEs (TRAEs) [2, 6]: 0 n (%)
Number of AEs (TRAEs) [2, 7]: 475 n (%)
Pts discontinued due to AEs (TRAEs) [2, 7]: 2 (2.1) n (%)
Pts with AEs (TRAEs) [2, 7]: 84 (87.5) n (%)
Pts with G3/G4 AEs (TRAEs) [2, 7]: 40 (41.7) n (%)
Pts with SAEs (TRAEs) [2, 7]: 9 (9.4) n (%)
Pts with dose reduction and temporary discontinuation due to AEs (TRAEs) [2, 7]: 3 (3.1) n (%)
Pts with dose reduction due to AEs (TRAEs) [2, 7]: 7 (7.3) n (%)
Pts with temporary discontinuation due to AEs (TRAEs) [2, 7]: 16 (16.7) n (%)
Number of AEs (TRAEs) [2, 8]: 27 n (%)
Pts discontinued due to AEs (TRAEs) [2, 8]: 0 n (%)
Pts with AEs (TRAEs) [2, 8]: 5 (83.3) n (%)
Pts with G3/G4 AEs (TRAEs) [2, 8]: 3 (50.0) n (%)
Pts with SAEs (TRAEs) [2, 8]: 0 n (%)
Pts with dose reduction and temporary discontinuation due to AEs (TRAEs) [2, 8]: 1 (16.7) n (%)
Pts with dose reduction due to AEs (TRAEs) [2, 8]: 0 n (%)
Pts with temporary discontinuation due to AEs (TRAEs) [2, 8]: 0 n (%)
patients reporting headache after infusion on cycle 1, day 1 or 2 ([2]; all patients, every 3 weeks and every 2 weeks cohorts): 29 patients
grade 1–2 peripheral sensory neuropathy ([2]; every 2 weeks, N = 25): 20%
grade 3 peripheral sensory neuropathy ([2]; every 2 weeks, N = 25): 8%
patients discontinued because of a TRAE ([2]; every 2 weeks, N = 25): 4%
patients with dose reduction ([2]; every 2 weeks, N = 25): 16%
patients with grade ≥ 3 all-cause AEs ([2]; every 2 weeks, N = 25): 72%
temporary discontinuations due to TRAEs ([2]; every 2 weeks, N = 25): 44%
treatment-related grade 3–4 neutropenia ([2]; every 2 weeks, N = 25): 24%
patients died on study ([2]; every 2 weeks, N = 25, disease progression): 16%
deaths because of a treatment-related AE ([2]; every 3 weeks and every 2 weeks): None of the patients died because of a treatment-related AE
treatment-emergent, all-cause AEs ([2]; every 3 weeks or every 2 weeks): all patients
treatment-related grade 5 AEs ([2]; every 3 weeks regimen): ^aNo treatment-related grade 5 AEs were observed with the every 3 weeks regimen.
febrile neutropenia ([2]; every 3 weeks, N = 112): 2.7%
grade ≥ 3 treatment-related neutropenia ([2]; every 3 weeks, N = 112): 25%
patients discontinued because of a TRAE ([2]; every 3 weeks, N = 112): 2.7%
patients with dose reduction ([2]; every 3 weeks, N = 112): 6.3%
patients with grade ≥ 3 all-cause AEs ([2]; every 3 weeks, N = 112): 79.4%
temporary discontinuations due to TRAEs ([2]; every 3 weeks, N = 112): 14.3%
treatment-related peripheral sensory neuropathy (all grade 1 or 2) ([2]; every 3 weeks, N = 112): 12.5%
patients died on study ([2]; every 3 weeks, N = 112, mostly disease progression): 15.2%
TRAE Alopecia, Grade 1 [2, 9]: 13 (11.6) n (%)
TRAE Alopecia, Grade 2 [2, 9]: 33 (29.5) n (%)
TRAE Alopecia, Grade 3 [2, 9]: 0 n (%)
TRAE Alopecia, Grade 4 [2, 9]: 0 n (%)
TRAE Alopecia, Total [2, 9]: 46 (41.1) n (%)
TRAE Arthralgia, Grade 1 [2, 9]: 16 (14.3) n (%)
TRAE Arthralgia, Grade 2 [2, 9]: 2 (1.8) n (%)
TRAE Arthralgia, Grade 3 [2, 9]: 1 (0.9) n (%)
TRAE Arthralgia, Grade 4 [2, 9]: 0 n (%)
TRAE Arthralgia, Total [2, 9]: 19 (17.0) n (%)
TRAE Decreased appetite, Grade 1 [2, 9]: 11 (9.8) n (%)
TRAE Decreased appetite, Grade 2 [2, 9]: 7 (6.3) n (%)
TRAE Decreased appetite, Grade 3 [2, 9]: 0 n (%)
TRAE Decreased appetite, Grade 4 [2, 9]: 0 n (%)
TRAE Decreased appetite, Total [2, 9]: 18 (16.1) n (%)
TRAE Diarrhea, Grade 1 [2, 9]: 8 (7.1) n (%)
TRAE Diarrhea, Grade 2 [2, 9]: 8 (7.1) n (%)
TRAE Diarrhea, Grade 3 [2, 9]: 1 (0.9) n (%)
TRAE Diarrhea, Grade 4 [2, 9]: 0 n (%)
TRAE Diarrhea, Total [2, 9]: 17 (15.2) n (%)
TRAE Fatigue, Grade 1 [2, 9]: 19 (17.0) n (%)
TRAE Fatigue, Grade 2 [2, 9]: 19 (17.0) n (%)
TRAE Fatigue, Grade 3 [2, 9]: 3 (2.7) n (%)
TRAE Fatigue, Grade 4 [2, 9]: 0 n (%)
TRAE Fatigue, Total [2, 9]: 41 (36.6) n (%)
TRAE Headache, Grade 1 [2, 9]: 13 (11.6) n (%)
TRAE Headache, Grade 2 [2, 9]: 19 (17.0) n (%)
TRAE Headache, Grade 3 [2, 9]: 5 (4.5) n (%)
TRAE Headache, Grade 4 [2, 9]: 0 n (%)
TRAE Headache, Total [2, 9]: 37 (33.0) n (%)
TRAE Myalgia, Grade 1 [2, 9]: 11 (9.8) n (%)
TRAE Myalgia, Grade 2 [2, 9]: 3 (2.7) n (%)
TRAE Myalgia, Grade 3 [2, 9]: 1 (0.9) n (%)
TRAE Myalgia, Grade 4 [2, 9]: 0 n (%)
TRAE Myalgia, Total [2, 9]: 15 (13.4) n (%)
TRAE Nausea, Grade 1 [2, 9]: 28 (25.0) n (%)
TRAE Nausea, Grade 2 [2, 9]: 21 (18.8) n (%)
TRAE Nausea, Grade 3 [2, 9]: 1 (0.9) n (%)
TRAE Nausea, Grade 4 [2, 9]: 0 n (%)
TRAE Nausea, Total [2, 9]: 50 (44.6) n (%)
TRAE Neutropenia, Grade 1 [2, 9]: 0 n (%)
TRAE Neutropenia, Grade 2 [2, 9]: 4 (3.6) n (%)
TRAE Neutropenia, Grade 3 [2, 9]: 17 (15.2) n (%)
TRAE Neutropenia, Grade 4 [2, 9]: 11 (9.8) n (%)
TRAE Neutropenia, Total [2, 9]: 32 (28.6) n (%)
TRAE Peripheral sensory neuropathy, Grade 1 [2, 9]: 7 (6.3) n (%)
TRAE Peripheral sensory neuropathy, Grade 2 [2, 9]: 7 (6.3) n (%)
TRAE Peripheral sensory neuropathy, Grade 3 [2, 9]: 0 n (%)
TRAE Peripheral sensory neuropathy, Grade 4 [2, 9]: 0 n (%)
TRAE Peripheral sensory neuropathy, Total [2, 9]: 14 (12.5) n (%)
TRAE Vomiting, Grade 1 [2, 9]: 10 (8.9) n (%)
TRAE Vomiting, Grade 2 [2, 9]: 14 (12.5) n (%)
TRAE Vomiting, Grade 3 [2, 9]: 4 (3.6) n (%)
TRAE Vomiting, Grade 4 [2, 9]: 0 n (%)
TRAE Vomiting, Total [2, 9]: 28 (25.0) n (%)
